Series [1] deals with HEK293. Nature of the series: Cytotoxicity against human HEK293 cells assessed as reduction in cell viability after 24 to 48 hrs by […] assay.
For series [2], the system named is Staphylococcus aureus. The series can be described thus: Effect on methicillin-susceptible Staphylococcus aureus RF122 growth at >= MIC after 2 hrs. In kind it is organism-based.
Series [3] deals with A549. The series can be described thus: Cytotoxicity against human A549 cells assessed as change in cell morphology at 12.5 to 25 uM after 10 mins to 2 hrs by microscopic analysis. In kind it is cell-based. As to conditions: a549, 25 µM.
In series [4] the test system is Staphylococcus aureus. Nature of the series: Antibacterial activity against methicillin-susceptible Staphylococcus aureus ATCC 25923 assessed as zone of inhibition at 30 ug after 18 hrs by disk diffusion method. The settings on record: ATCC 25923, 18 h, read-out: DIZ. It is filed as functional. In a few lines:
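Disks 6 mm in diameter; a 6 mm zone means no growth inhibition. The diameters of complete-inhibition zones are averaged over at least three independent experiments and reported with standard errors.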

Series [5] concerns Staphylococcus aureus. Nature of the series: Antibacterial activity against methicillin-susceptible Staphylococcus aureus ATCC 29213 assessed as growth inhibition after 18 to 20 hrs by microdilution assay. In kind it is functional. The essentials: (§1)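 Broth microdilution gives both MIC and MBC. Each compound is serially 2-fold diluted starting from its stock concentration.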

The subject of series [6] is HEK293. The series can be described thus: Cytotoxicity against human HEK293 cells assessed as change in cell morphology at 12.5 to 25 uM after 10 mins to 2 hrs by microscopic analysis. It is filed as cell-based. As to conditions: hek293, 25 µM.
Series [7] concerns Staphylococcus aureus. Nature of the series: Antibacterial activity against methicillin-resistant Staphylococcus aureus USA300 SF8300 assessed as zone of inhibition at 30 ug after 18 hrs by disk diffusion method. In kind it is functional. The settings on record: USA300 SF8300, 18 h, read-out: DIZ. In a few lines: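 Disk diffusion on 6 mm paper disks, with methicillin-susceptible S. aureus ATCC 25923 as the control strain alongside MRSA USA300 SF8300. The read-out is the diameter of the complete inhibition zone, averaged over at least three independent experiments and reported with standard errors. A 6 mm zone means no growth inhibition.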
In general terms: In agar diffusion tests the substance spreads into inoculated agar from a disc or well.

The subject of series [8] is Staphylococcus aureus. Nature of the series: Bactericidal activity against methicillin-resistant Staphylococcus aureus USA300 SF8300 after 18 to 20 hrs. It is filed as functional. The essentials: (§2)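 Broth microdilution to find MIC and MBC against MRSA USA300 SF8300. Each compound was serially 2-fold diluted starting from its stock concentration.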
Series [9] relates to Staphylococcus aureus. Nature of the series: Antibacterial activity against methicillin-resistant Staphylococcus aureus USA300 SF8300 assessed as growth inhibition after 18 to 20 hrs by microdilution assay. It is filed as functional. The essentials:
as §2

For series [10], the system named is Staphylococcus aureus. The series can be described thus: Bactericidal activity against methicillin-susceptible Staphylococcus aureus ATCC 29213 after 18 to 20 hrs. It is filed as functional. The essentials:
as §1

Series [11] concerns Staphylococcus aureus. Nature of the series: Antibacterial activity against methicillin-susceptible Staphylococcus aureus RF122 infected in A549 cells assessed as inhibition of bacterial invasion after 2 hrs.
Series [12] concerns A549. Nature of the series: Cytotoxicity against human A549 cells assessed as reduction in cell viability after 24 to 48 hrs by Presto Blue assay. It is filed as cell-based.
In series [13] the test system is HEK293. Nature of the series: Cytotoxicity against human HEK293 cells assessed as cells detachment at 50 uM after 10 mins by microscopic analysis. It is filed as cell-based. The settings on record: hek293, 10 min.
For series [14], the system named is A549. The series can be described thus: Cytotoxicity against human A549 cells assessed as cells detachment at 50 uM after 10 mins by microscopic analysis. The settings on record: a549, 10 min. It is filed as cell-based.
The subject of series [15] is Staphylococcus aureus. Nature of the series: Antibacterial activity against methicillin-susceptible Staphylococcus aureus RF122 infected in A549 cells assessed as inhibition of bacterial invasion at 1.5 uM after 1 hr. It is filed as functional, organism-based. In a few lines:
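Invasion assay in human epithelial A549 cells infected with S. aureus while the test compound was present. Concentrations were held below those that damage A549 cells. Both non-invading and invading bacteria were then cultured to rule out effects on bacterial growth.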

Series [16] deals with A549. The series can be described thus: Cytotoxicity against human A549 cells assessed as cells detachment at 12.5 uM after 2 hrs by microscopic analysis. In kind it is cell-based. The settings on record: a549, 2 h.
The subject of series [17] is HEK293. Nature of the series: Cytotoxicity against human HEK293 cells assessed as cells detachment at 12.5 uM after 2 hrs by microscopic analysis. It is filed as cell-based. The settings on record: hek293, 2 h.

A word on the IC50: it is the concentration that inhibits the measured activity by half. By MIC is commonly meant the smallest concentration in the dilution series that meets the test's criterion for growth inhibition. Usually MBC stands for the smallest concentration meeting the test's criterion for killing.

≈ marks a conversion by molar mass, not a printed value. Calls of active or inactive are those of the source.

Turning to `CC(C)=CCc1c2c(c(O)c3c1O[C@@]14C(=C[C@H]5CC1C(C)(C)O[C@]4(C/C=C(/C)C(=O)N[C@H](C(=O)O)C(C)C)C5=O)C3=O)C=CC(C)(C)O2`, the IC50 in the series on HEK293 [1] was found to be 21.8 µM; in the series with A549 [12] it was 29.8 µM. In addition, the Activity result in the series with Staphylococcus aureus [2], in the series on A549 [3] and in the series with HEK293 [6] was “Non-toxic” each time. The zone of inhibition at 30 µg/disc in the series on Staphylococcus aureus [4] was found to be 20 mm; with Staphylococcus aureus [7] it was 22.2 mm. Further, the minimum inhibitory concentration (MIC) in the series with Staphylococcus aureus [5] amounted to 12.5 µM (≈ 8.25 µg/mL); in the series on Staphylococcus aureus [9], 25 µM (≈ 16.5 µg/mL). Moreover, the figures for the MBC with Staphylococcus aureus [8] and against Staphylococcus aureus [10] were 25 µM (≈ 16.5 µg/mL) and 12.5 µM (≈ 8.25 µg/mL), respectively. Besides, the inhibition entry in the series with Staphylococcus aureus [11] is “Dose-dependent effect”.

On to `CC(C)=CCc1c2c(c(O)c3c1O[C@@]14C(=C[C@H]5CC1C(C)(C)O[C@]4(C/C=C(/C)C(=O)O)C5=O)C3=O)C=CC(C)(C)O2`, for which the IC50 amounted to 2.33 µM with HEK293 [1] and 3.5 µM with A549 [12]. The Activity result in the series on HEK293 [13], in the series with A549 [14], in the series on A549 [16] and with HEK293 [17] was “Toxic” each time. For the same compound, the zone of inhibition at 30 µg/disc in the series on Staphylococcus aureus [4] came to 19.2 mm; in the series with Staphylococcus aureus [7], 19.5 mm. The minimum inhibitory concentration (MIC) in the series with Staphylococcus aureus [5] and in the series with Staphylococcus aureus [9] was 12.5 µM (≈ 7.01 µg/mL) each time. Further, the minimum bactericidal concentration (MBC) came to 25 µM (≈ 14 µg/mL) in the series on Staphylococcus aureus [8] and 12.5 µM (≈ 7.01 µg/mL) in the series with Staphylococcus aureus [10]. Also, in the series with Staphylococcus aureus [15], the inhibition result was “inactive”.

These data come from ChEMBL document CHEMBL3808328, “Caged xanthones: Potent inhibitors of global predominant MRSA USA300” (Bioorg Med Chem Lett, 2016).
